Source: ChEMBL document CHEMBL1148984, “Bioactive compounds from the seeds of Punica granatum (pomegranate)” (2004)

How the values were obtained:
Plasma [1] = assay: Antioxidant activity against LDL-susceptible to oxidation in New Zealand White rabbit plasma assessed as increase in conjugated diene formation at 12.5 ug/mL after 30 mins; assay type: functional, Oryctolagus cuniculus
In short: (§1)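 LDL in phosphate-buffered KCl dialysis buffer (pH 7.4), dialysed 4 h at 4 °C in the dark and diluted to 0.25 mg LDL/mL (protein by Lowry, BSA standard). Compound (final 1.25, 2.5 or 5.0 × 10-5 g/mL) or saline vehicle preincubated ~30 min at 20 °C. Oxidation started with CuSO4 (final 5.0 µmol/L), 37 °C for 4 h. A234 monitored; conjugated diene increase = (A4h − A0h)/A0h × 100%.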

Brain [2] = assay: Antioxidant activity against lipid peroxidation in Wistar rat brain assessed as inhibition of malondialdehyde release at 12.5 ug/mL by thiobarbituric acid method relative to control; assay type: functional, tissue-based; parameters: scale not given: the % may be the effect or the level left
In short: (§2)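 Male Wistar rat brain homogenised fresh (10% w/v) in 50 mM phosphate buffer, pH 7.4; protein by Lowry. Aliquots incubated 30 min at 37 °C with compound (final 1.25, 2.5 or 5.0 × 10-5 g/mL) or saline vehicle. Stopped with SDS, then TBA in HCl/acetic acid, boiled 15 min. Chromogen extracted into n-butanol–pyridine (15:1); A532 read against MDA standards.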

Brain [3] = assay: Antioxidant activity against lipid peroxidation in Wistar rat brain assessed as inhibition of malondialdehyde release at 50 ug/mL by thiobarbituric acid method relative to control; assay type: functional, tissue-based; parameters: scale not given: the % may be the effect or the level left; in short: as §2
Plasma [4] = assay: Antioxidant activity against LDL-susceptible to oxidation in New Zealand White rabbit plasma assessed as increase in conjugated diene formation at 50 ug/mL after 30 mins; assay type: functional, Oryctolagus cuniculus; in short: as §1
Brain [5] = assay: Antioxidant activity against lipid peroxidation in Wistar rat brain assessed as inhibition of malondialdehyde release at 25 ug/mL by thiobarbituric acid method relative to control; assay type: functional, tissue-based; parameters: scale not given: the % may be the effect or the level left; in short: as §2
Plasma [6] = assay: Antioxidant activity against LDL-susceptible to oxidation in New Zealand White rabbit plasma assessed as increase in conjugated diene formation at 25 ug/mL after 30 mins; assay type: functional, Oryctolagus cuniculus; in short: as §1

O=C1O[C@H]([C@@H](O)CO)C(O)=C1O [ASCORBIC ACID] was tested, and the Activity (Plasma [1]) was 3.7% and the Activity (Brain [2]) was 50.1%.

For COc1cc2c(=O)oc3c(OC)c(O)cc4c(=O)oc(c1OC)c2c34, the Activity (Brain [3]) was 31.1%, the Activity (Plasma [1]) was 29.8% and the Conjugated diene increase (Plasma [4]) was 21%. The Activity (Brain [5]) was 24.6%, the Activity (Brain [2]) was 18.3% and the Activity (Plasma [6]) was 27.2%.

Work on COc1cc(/C=C/CO[C@@H]2O[C@H](CO[C@@H]3OC[C@](O)(CO)[C@H]3O)[C@@H](O)[C@H](O)[C@H]2O)ccc1O yielded an Activity (Brain [3]) of 35.6%, an Activity (Plasma [1]) of 15.4% and a Conjugated diene increase (Plasma [4]) of 7.3%. It also gave an Activity (Brain [5]) of 32.4%, an Activity (Brain [2]) of 28.9% and an Activity (Plasma [6]) of 10.5%.

Molecule COc1cc(/C=C/CO[C@@H]2O[C@H](CO[C@@H]3OC[C@](O)(CO)[C@H]3O)[C@@H](O)[C@H](O)[C@H]2O)cc(OC)c1O has an Activity (Brain [3]) of 32.1%, an Activity (Plasma [1]) of 17.6% and a Conjugated diene increase (Plasma [4]) of 12.2%. The Activity (Brain [5]) was 29.8%, the Activity (Brain [2]) was 26.5% and the Activity (Plasma [6]) was 14.4%.

For COc1c(O)cc2c(=O)oc3c(OC)c(O)cc4c(=O)oc1c2c34, the Activity (Brain [3]) was 28.1%, the Activity (Plasma [1]) was 27% and the Conjugated diene increase (Plasma [4]) was 20.4%. The Activity (Brain [5]) was 20.1%, the Activity (Brain [2]) was 21.8% and the Activity (Plasma [6]) was 28.9%.
